This note sets out measurements from ChEMBL document CHEMBL1125049, “Aporphines as antagonists of dopamine D-1 receptors” (J Med Chem, 1990).

The source made the active and inactive calls. No cut-off for these calls is given here.

The target of experiment [1] is D(1A) dopamine receptor (Rattus norvegicus, UniProt P18901).
The target in experiment [2] is D(2) dopamine receptor (Rattus norvegicus, UniProt P61169). The experiment in a line: In vitro binding affinity towards rat Dopamine receptor D2 by [3H]spiperone displacement.
Sequence of D(2) dopamine receptor (P61169 whole entry): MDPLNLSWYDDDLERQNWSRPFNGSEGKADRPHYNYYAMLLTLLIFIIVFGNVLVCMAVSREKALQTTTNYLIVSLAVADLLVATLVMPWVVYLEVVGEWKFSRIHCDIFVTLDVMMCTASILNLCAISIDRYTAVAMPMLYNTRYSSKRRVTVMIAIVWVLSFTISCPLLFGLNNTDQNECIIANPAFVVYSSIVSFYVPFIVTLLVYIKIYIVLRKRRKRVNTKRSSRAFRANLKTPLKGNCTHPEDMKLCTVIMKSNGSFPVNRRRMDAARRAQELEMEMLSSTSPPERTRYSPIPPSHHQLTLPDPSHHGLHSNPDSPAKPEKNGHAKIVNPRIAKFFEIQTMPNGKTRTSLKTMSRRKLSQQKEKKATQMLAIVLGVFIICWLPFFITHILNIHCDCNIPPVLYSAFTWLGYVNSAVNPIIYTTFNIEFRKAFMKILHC
The species named for experiment [3] is Rattus norvegicus. The class given is functional.
For experiment [4], the species on record is Rattus norvegicus. The class given is functional. This is another data set of the same source.
The species named for experiment [5] is Rattus norvegicus. Description: Ability to stimulate adenylate cyclase in rat retinal tissue over basal levels; NS=no significant stimulation. The class given is functional. An outline of the steps:
(§1)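 Agonist mode: adenylate cyclase stimulation measured in rat retinal tissue in vitro, with (R)-apomorphine as positive control for D-1 agonist activity; assay run by a previously published adenylate cyclase procedure.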

Experiment [6] is filed under the species Rattus norvegicus. The experiment in a line: Ability to block adenylate cyclase stimulation caused by 10 uM dopamine in rat retinal tissue in vitro at a concentration of 100 uM. The class given is functional.
Experiment [7] is filed under the species Rattus norvegicus. The experiment in a line: Ability to stimulate adenylate cyclase in rat retinal tissue over basal levels. The class given is functional. An outline of the steps:
as §1

Experiment [8] is described as follows: Activity was determined against Adenylate cyclase.

Sequence of D(1A) dopamine receptor (P18901 whole entry): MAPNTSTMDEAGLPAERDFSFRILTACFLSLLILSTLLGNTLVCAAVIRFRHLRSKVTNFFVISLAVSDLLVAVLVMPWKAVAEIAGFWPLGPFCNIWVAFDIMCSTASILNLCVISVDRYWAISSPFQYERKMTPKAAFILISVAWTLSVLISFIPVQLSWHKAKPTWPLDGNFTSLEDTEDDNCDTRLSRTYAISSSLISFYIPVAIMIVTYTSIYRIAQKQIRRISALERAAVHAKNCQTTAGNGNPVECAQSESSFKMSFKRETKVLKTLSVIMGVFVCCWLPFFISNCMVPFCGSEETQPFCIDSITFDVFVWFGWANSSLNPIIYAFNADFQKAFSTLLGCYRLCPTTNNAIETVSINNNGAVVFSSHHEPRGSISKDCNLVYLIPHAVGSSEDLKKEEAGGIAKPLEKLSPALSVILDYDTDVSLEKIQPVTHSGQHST

Regarding `COc1cccc2c1-c1cccc3c1[C@@H](C2)N(C)CC3`, the figures for the IC50 in experiment [1] and in experiment [2] were 3.28 µM and 2.16 µM, respectively. Moreover, the Inhibition (in general, the percentage by which the read-out fell short of the control) in experiment [3] came out at 7.7%; in experiment [4], 31.7%.
Turning to `CN1CCc2cccc3c2[C@H]1Cc1c(Cl)ccc(O)c1-3`, the IC50 (in general, the concentration that inhibits the measured activity by half) in experiment [1] is 0.561 µM; in experiment [2], 0.5 µM. Further, the values for the Inhibition in experiment [3] and in experiment [4] were 12.6% and 71.6%, respectively.
Taken in the same sequence, the figures for `CN1CCc2cccc3c2[C@@H]1Cc1c(Br)ccc(O)c1-3` were 8.61 µM, above 10 µM, 11.9% and 79.4%.
`CN1CCc2cccc3c2[C@@H]1Cc1ccc(O)c(O)c1-3` [(S)APOMORPHINE] showed an Inhibition in experiment [4] of 42.3%.
In the case of `COc1ccc2c(c1O)-c1cccc3c1[C@@H](C2)N(C)CC3` [APOCIDEINE], the IC50 in experiment [1] amounted to 13.3 µM; in experiment [2], 2.08 µM. This compound showed an Inhibition in experiment [4] of 5.7%. The Stimulation result in experiment [5] was “inactive”.
As for `CN1CCc2cccc3c2[C@H]1Cc1cc(Br)cc(O)c1-3`, the IC50 was found to be 0.818 µM in experiment [1] and 2.58 µM in experiment [2]. Also, the Inhibition in experiment [3] is listed as 5.3%; in experiment [4], 73.4%. For the same compound, the inhibition result in experiment [5] was “inactive”.
Turning to `COc1cccc2c1-c1cccc3c1[C@H](C2)N(C)CC3`, the 50% inhibitory concentration (IC50) came to 12.1 µM in experiment [1] and 0.829 µM in experiment [2]. Also, the Inhibition in experiment [3] worked out at 0.7%; in experiment [4] it was 0%.
Taken in the same sequence, the figures for `CN1CCc2cccc3c2[C@@H]1Cc1ccc(Br)c(O)c1-3` were 3.34 µM, 2.93 µM, 9.8% and 54.2%.
As to `CN1CCc2cccc3c2[C@H]1Cc1cccc(O)c1-3`, the IC50 in experiment [1] was determined as 0.107 µM; in experiment [2] it was 0.058 µM. Also, the Inhibition in experiment [3] is on record as 31.2%; in experiment [4], 87.8%. The Stimulation entry in experiment [5] is “inactive”.
Taken in the same sequence, the figures for `CN1CCc2cccc3c2[C@@H]1Cc1cccc(O)c1-3` were 5.06 µM, 2.24 µM, 0.8%, 38% and “inactive”.
Turning to `CCCN1CCC[C@@H]2Cc3nc(N)ncc3C[C@H]21` [QUINELORANE], the IC50 is above 10 µM in experiment [1] and 0.151 µM in experiment [2]. In experiment [6], this compound showed an Inhibition of 6.8%. Also, the Stimulation entry in experiment [5] is “inactive”.
On to `CN1CCc2cccc3c2[C@H]1Cc1c(Br)ccc(O)c1-3`, for which the IC50 in experiment [1] was found to be 0.181 µM; in experiment [2] it was 0.449 µM. Also, the Inhibition in experiment [3] is 13.1%; in experiment [4] it was 83.3%. Besides, the Stimulation result in experiment [5] is “inactive”.
As for `CN1CCc2cccc3c2[C@H]1Cc1c([N+](=O)[O-])ccc(O)c1-3`, the values for the Inhibition in experiment [3] and in experiment [4] were 7.2% and 33.5%, respectively.
`CN1CCc2cccc3c2[C@H]1Cc1c(Br)cc(Br)c(O)c1-3`: the IC50 in experiment [1] and in experiment [2] was above 1 µM each time. The values for the Inhibition in experiment [3] and in experiment [4] were 8.5% and 45.9%, respectively.
Consider `CN1CCc2cccc3c2[C@H]1Cc1ccc(Br)c(O)c1-3`, for which the values for the IC50 in experiment [1] and in experiment [2] were 0.171 µM and 0.664 µM, respectively. Moreover, the Inhibition in experiment [3] is listed as 24.4%; in experiment [4], 87.8%. Further, in experiment [5], the inhibition entry is “inactive”.
Compound `CN1CCc2cccc3c2[C@H]1Cc1ccc(O)c(O)c1-3` [APOMORPHINE] gave a Stimulation in experiment [7] of 91.5%.
As to `CN1CCc2cccc3c2[C@@H]1Cc1cc(Br)cc(O)c1-3`, the IC50 in experiment [1] and in experiment [2] was above 1 µM in each case. Moreover, the Inhibition in experiment [3] was 16.8%; in experiment [4] it was 3.2%.
Take `CN1CCc2cc(Cl)c(O)cc2[C@@H](c2ccccc2)C1` [SCH-23390]: the Inhibition in experiment [3] amounted to 86%; in experiment [4], 89.7%. In experiment [8], the IC50 was determined as 0.003 µM.
`COc1ccc2c(c1O)-c1c3c(cc4c1[C@H](C2)N(C)CC4)OCO3` [(S)-BULBOCAPNINE]: the IC50 in experiment [1] amounted to 0.739 µM; in experiment [2], 14 µM. Also, the Inhibition in experiment [3] was 24.4%; in experiment [4] it was 85.1%.
Taken in the same sequence, the figures for `CN1CCc2cccc3c2[C@H]1Cc1ccc(Cl)c(O)c1-3` were 0.637 µM, 0.803 µM, 19.7% and 82%.
